The values below come from ChEMBL document CHEMBL1144468, “Stepwise exposure of Staphylococcus aureus to pleuromutilins is associated with stepwise acquisition of mutations in rplC and minimally affects susceptibility to retapamulin” (2007).

What all share (type): functional
Assay [1] relates to Staphylococcus aureus. As to the kind of experiment: Antibacterial activity against Staphylococcus aureus RN4220 with rplC G152D, D159Y and G155R mutation. In short, it runs like this: (§1)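 Third-step mutants: second-step mutants were plated on five other pleuromutilins, each at 2 times its own MIC. Colonies appearing after extended incubation were replated at the selective concentration to confirm resistance. L3 was sequenced by colony PCR. These isolates grow very slowly; colonies form on blood agar only after more than 72 h.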

Assay [2] has as its system Staphylococcus aureus. The assay can be described thus: Antibacterial activity against Staphylococcus aureus RN4220 with rplC G152D, D159Y and G144R mutation. In outline: as §1
In assay [3] the test system is Staphylococcus aureus. As to the kind of experiment: Antibacterial activity against wild type Staphylococcus aureus RN4220.
Assay [4] relates to Staphylococcus aureus. The assay can be described thus: Antibacterial activity against Staphylococcus aureus RN4220 with rplC G152D and D159Y mutation. In short, it runs like this:
(§2)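 Second-step mutants came from the first-step L3 G152D RN4220 mutant. An overnight culture (2 x 10^9 CFU total) was plated on LB agar with 10 µg/ml tiamulin. Colonies were recultured on 10 µg/ml tiamulin to confirm resistance. L3 was sequenced after colony PCR.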

The subject of assay [5] is Staphylococcus aureus. As to the kind of experiment: Antibacterial activity against Staphylococcus aureus RN4220 with rplC D159Y mutation. In outline: (§3)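 Spontaneous first-step mutants of S. aureus RN4220. An overnight brain heart infusion culture was plated on LB agar with 1.0 µg/ml tiamulin. Colonies were patched to drug-free LB for 16 h at 37°C, then replica plated on LB agar with 1, 5, 10 and 20 µg/ml tiamulin. The rplC (L3) mutation was identified by colony PCR and sequencing.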

Assay [6] has as its system Staphylococcus aureus. The assay can be described thus: Antibacterial activity against Staphylococcus aureus RN4220 with rplC G155R mutation. In outline:
as §3

The subject of assay [7] is Staphylococcus aureus. The assay can be described thus: Antibacterial activity against Staphylococcus aureus RN4220 with rplC G152D mutation. In outline:
as §3

Assay [8] relates to Staphylococcus aureus. As to the kind of experiment: Antibacterial activity against Staphylococcus aureus RN4220 with rplC G152D, D159Y, G155R and H134N mutation. In short, it runs like this: as §1
For assay [9], the system named is Staphylococcus aureus. The assay can be described thus: Antibacterial activity against Staphylococcus aureus RN4220 with rplC G152D and G155R mutation. In short, it runs like this:
as §2

Assay [10] deals with Staphylococcus aureus. The assay can be described thus: Antibacterial activity against Staphylococcus aureus RN4220 with rplC G152D, D159Y, G155R and A150T mutation. In short, it runs like this:
as §1

The subject of assay [11] is Staphylococcus aureus. The assay can be described thus: Antibacterial activity against Staphylococcus aureus RN4220 with rplC S158L mutation. In short, it runs like this: as §3
Assay [12] relates to Staphylococcus aureus. As to the kind of experiment: Antibacterial activity against Staphylococcus aureus 2A1-1 with rplC G152D, D159Y and unmapped mutation. In short, it runs like this: as §1
Assay [13] relates to Staphylococcus aureus. The assay can be described thus: Antibacterial activity against Staphylococcus aureus 2A1-7 with rplC G152D, D159Y and unmapped mutation. In short, it runs like this:
as §1

For assay [14], the system named is Staphylococcus aureus. As to the kind of experiment: Antibacterial activity against Staphylococcus aureus 2A1-8 with rplC G152D, D159Y and unmapped mutation. In outline: as §1
For assay [15], the system named is Staphylococcus aureus. The assay can be described thus: Antibacterial activity against Staphylococcus aureus 2A1-7 fast2 with rplC D159Y and unmapped mutation. In short, it runs like this: (§4)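 Fast-growing variants of slow third-step mutants. Single colonies were streaked on unsupplemented LB agar and held more than 3 days at 37°C. At least 2 fast-growing colonies per mutant were purified on LB agar, then taken for MIC testing and sequencing.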

For assay [16], the system named is Staphylococcus aureus. As to the kind of experiment: Antibacterial activity against Staphylococcus aureus 2A1-1 fast2 with rplC D159Y and unmapped mutation. In short, it runs like this:
as §4

For assay [17], the system named is Staphylococcus aureus. As to the kind of experiment: Antibacterial activity against Staphylococcus aureus 2A1-7 fast1 with rplC D159Y and unmapped mutation. In short, it runs like this: as §4
For assay [18], the system named is Staphylococcus aureus. As to the kind of experiment: Antibacterial activity against Staphylococcus aureus 2A1-1 fast1 with rplC D159Y and unmapped mutation. In outline: as §4

Values after ≈ are worked out from the molar mass of the structure shown.

Regarding `C/C(=C\C(=O)OCCCCCCCCC(=O)O)C[C@@H]1OC[C@H](C[C@@H]2O[C@H]2[C@@H](C)[C@H](C)O)[C@@H](O)[C@H]1O` [MUPIROCIN], the MIC in assay [1], in assay [2], in assay [3], in assay [4], in [5] and in assay [6] was 0.06 µg/mL (≈ 0.12 µM) in each case. For the same compound, the MIC in assay [7], in assay [8], in assay [9], in assay [10] and in [11] was 0.06 µg/mL (≈ 0.12 µM) throughout.

As to `O=C(N[C@H](CO)[C@H](O)c1ccc([N+](=O)[O-])cc1)C(Cl)Cl` [CHLORAMPHENICOL], the MIC was 4 µg/mL (≈ 12.4 µM) in assay [1]; 8 µg/mL (≈ 24.8 µM) in assay [2]; 8 µg/mL (≈ 24.8 µM) in [12]; 4 µg/mL (≈ 12.4 µM) in assay [13]; 4 µg/mL (≈ 12.4 µM) in assay [3]; 8 µg/mL (≈ 24.8 µM) in [4]. Besides, the MIC is 4 µg/mL (≈ 12.4 µM) in assay [5]; 8 µg/mL (≈ 24.8 µM) in [6]; 4 µg/mL (≈ 12.4 µM) in assay [14]; 8 µg/mL (≈ 24.8 µM) in [15]; 8 µg/mL (≈ 24.8 µM) in [7]; 8 µg/mL (≈ 24.8 µM) in [8]. The MIC was found to be 8 µg/mL (≈ 24.8 µM) in assay [9]; 8 µg/mL (≈ 24.8 µM) in assay [16]; 8 µg/mL (≈ 24.8 µM) in assay [10]; 8 µg/mL (≈ 24.8 µM) in [17]; 8 µg/mL (≈ 24.8 µM) in assay [18]; 4 µg/mL (≈ 12.4 µM) in assay [11].

Consider `C[C@H]1COc2c(N3CCN(C)CC3)c(F)cc3c(=O)c(C(=O)O)cn1c23.C[C@H]1COc2c(N3CCN(C)CC3)c(F)cc3c(=O)c(C(=O)O)cn1c23.O` [LEVOFLOXACIN], for which the MIC in assay [1] worked out at 0.25 µg/mL; in assay [2] it was 0.25 µg/mL; in [12], 0.25 µg/mL; in assay [13], 0.25 µg/mL; in [3], 0.5 µg/mL; in [4] it was 0.25 µg/mL. Besides, the MIC was 0.5 µg/mL in assay [5]; 0.5 µg/mL in assay [6]; 0.25 µg/mL in assay [14]; 0.25 µg/mL in [15]; 0.5 µg/mL in assay [7]; 0.5 µg/mL in assay [8]. Besides, the MIC in assay [9] was found to be 0.25 µg/mL; in assay [16] it was 0.25 µg/mL; in assay [10] it was 0.125 µg/mL; in [17], 0.25 µg/mL; in assay [18] it was 0.5 µg/mL; in assay [11], 0.5 µg/mL.

Regarding `CN(C)[C@@H]1C(O)=C(C(N)=O)C(=O)[C@@]2(O)C(O)=C3C(=O)c4c(O)cccc4[C@@](C)(O)[C@H]3C[C@@H]12` [TETRACYCLINE], the MIC is 0.25 µg/mL (≈ 0.563 µM) in assay [1]; 0.25 µg/mL (≈ 0.563 µM) in assay [2]; ≤ 0.06 µg/mL in assay [12]; ≤ 0.06 µg/mL in [13]; 0.25 µg/mL (≈ 0.563 µM) in assay [3]; 0.25 µg/mL (≈ 0.563 µM) in assay [4]. The MIC in [5] was 0.25 µg/mL (≈ 0.563 µM); in assay [6], 0.25 µg/mL (≈ 0.563 µM); in assay [14] it was ≤ 0.06 µg/mL; in assay [15], 0.25 µg/mL (≈ 0.563 µM); in assay [7], 0.25 µg/mL (≈ 0.563 µM); in assay [8], 0.25 µg/mL (≈ 0.563 µM). The MIC in [9], in assay [16], in assay [10], in assay [17], in assay [18] and in assay [11] was 0.25 µg/mL (≈ 0.563 µM) in each case.

In the case of `C=C[C@]1(C)C[C@@H](OC(=O)CSCCN(CC)CC)[C@]2(C)[C@H](C)CC[C@]3(CCC(=O)[C@H]32)[C@@H](C)[C@@H]1O` [TIAMULIN], the MIC in assay [1] was > 64 µg/mL; in [2] it was 32 µg/mL (≈ 64.8 µM); in assay [12], 64 µg/mL (≈ 130 µM); in [13], 64 µg/mL (≈ 130 µM); in assay [3], 0.25 µg/mL (≈ 0.506 µM); in assay [4], 16 µg/mL (≈ 32.4 µM). In addition, the MIC in [5] was determined as 4 µg/mL (≈ 8.1 µM); in assay [6], 4 µg/mL (≈ 8.1 µM); in [14], 32 µg/mL (≈ 64.8 µM); in [15], 2 µg/mL (≈ 4.05 µM); in [7], 4 µg/mL (≈ 8.1 µM); in [8], 2 µg/mL (≈ 4.05 µM). Moreover, the MIC in [9] was determined as 16 µg/mL (≈ 32.4 µM); in assay [16], 2 µg/mL (≈ 4.05 µM); in [10], 4 µg/mL (≈ 8.1 µM); in [17] it was 2 µg/mL (≈ 4.05 µM); in [18], 2 µg/mL (≈ 4.05 µM); in [11], 2 µg/mL (≈ 4.05 µM).

Consider `C=C[C@]1(C)C[C@@H](OC(=O)CS[C@@H]2C[C@H]3CC[C@@H](C2)N3C)[C@]2(C)[C@H](C)CC[C@]3(CCC(=O)[C@H]32)[C@@H](C)[C@@H]1O` [RETAPAMULIN], for which the MIC is 4 µg/mL (≈ 7.73 µM) in [1]; 4 µg/mL (≈ 7.73 µM) in assay [2]; 8 µg/mL (≈ 15.5 µM) in assay [12]; 8 µg/mL (≈ 15.5 µM) in assay [13]; ≤ 0.06 µg/mL in [3]; 1 µg/mL (≈ 1.93 µM) in assay [4]. Further, the MIC in [5] amounted to 0.25 µg/mL (≈ 0.483 µM); in assay [6] it was 0.5 µg/mL (≈ 0.966 µM); in assay [14] it was 2 µg/mL (≈ 3.86 µM); in assay [15], 0.25 µg/mL (≈ 0.483 µM); in assay [7] it was 0.25 µg/mL (≈ 0.483 µM); in [8], 0.125 µg/mL (≈ 0.241 µM). Moreover, the MIC is 1 µg/mL (≈ 1.93 µM) in assay [9]; 0.25 µg/mL (≈ 0.483 µM) in [16]; 0.25 µg/mL (≈ 0.483 µM) in assay [10]; 0.25 µg/mL (≈ 0.483 µM) in [17]; 0.25 µg/mL (≈ 0.483 µM) in assay [18]; 0.25 µg/mL (≈ 0.483 µM) in assay [11].
